Results taken from ChEMBL document CHEMBL4266040, “Structure-Based Engineering of Irreversible Inhibitors against Histone Lysine Demethylase KDM5A” (J Med Chem, 2018).
Calls of active or inactive are those of the source. The rule behind the calls is not given here.

Columns and labels:
[1] = target: T1, Lysine-specific demethylase 5A (Homo sapiens, UniProt P29375); assay: Binding affinity to KDM5A ARID/PhD1 domain deletion mutant (1 to 588 residues) (unknown origin) by ITC assay
[2] = Metabolic stability in human BT474 cell culture media assessed as parent compound remaining at 10 uM after 24 hrs by LC-MS/MS analysis; type: physicochemical; conditions: read-out: Stability
[3] = Drug level in human BT474 cell culture media treated with isopropyl 2-((3-Aminophenyl)(2-(piperidin-1-yl)-ethoxy)methyl)thieno[3,2-b]pyridine-7-carboxylate at 10 uM after 24 hrs by LC-MS/MS analysis; type: physicochemical
[4] = target: T2, Lysine-specific demethylase 4A (Homo sapiens, UniProt O75164); assay: Irreversible inhibition of recombinant KDM4A (1 to 350 residues) (unknown origin) expressed in Escherichia coli using H3 (1 to 21 residues) K9me3 as substrate preincubated for 10 mins followed by substrate/alphaKG/(NH4)2Fe(SO4)2 addition measured after 1 hr by alphaLISA assay
T2 sequence (O75164 whole entry): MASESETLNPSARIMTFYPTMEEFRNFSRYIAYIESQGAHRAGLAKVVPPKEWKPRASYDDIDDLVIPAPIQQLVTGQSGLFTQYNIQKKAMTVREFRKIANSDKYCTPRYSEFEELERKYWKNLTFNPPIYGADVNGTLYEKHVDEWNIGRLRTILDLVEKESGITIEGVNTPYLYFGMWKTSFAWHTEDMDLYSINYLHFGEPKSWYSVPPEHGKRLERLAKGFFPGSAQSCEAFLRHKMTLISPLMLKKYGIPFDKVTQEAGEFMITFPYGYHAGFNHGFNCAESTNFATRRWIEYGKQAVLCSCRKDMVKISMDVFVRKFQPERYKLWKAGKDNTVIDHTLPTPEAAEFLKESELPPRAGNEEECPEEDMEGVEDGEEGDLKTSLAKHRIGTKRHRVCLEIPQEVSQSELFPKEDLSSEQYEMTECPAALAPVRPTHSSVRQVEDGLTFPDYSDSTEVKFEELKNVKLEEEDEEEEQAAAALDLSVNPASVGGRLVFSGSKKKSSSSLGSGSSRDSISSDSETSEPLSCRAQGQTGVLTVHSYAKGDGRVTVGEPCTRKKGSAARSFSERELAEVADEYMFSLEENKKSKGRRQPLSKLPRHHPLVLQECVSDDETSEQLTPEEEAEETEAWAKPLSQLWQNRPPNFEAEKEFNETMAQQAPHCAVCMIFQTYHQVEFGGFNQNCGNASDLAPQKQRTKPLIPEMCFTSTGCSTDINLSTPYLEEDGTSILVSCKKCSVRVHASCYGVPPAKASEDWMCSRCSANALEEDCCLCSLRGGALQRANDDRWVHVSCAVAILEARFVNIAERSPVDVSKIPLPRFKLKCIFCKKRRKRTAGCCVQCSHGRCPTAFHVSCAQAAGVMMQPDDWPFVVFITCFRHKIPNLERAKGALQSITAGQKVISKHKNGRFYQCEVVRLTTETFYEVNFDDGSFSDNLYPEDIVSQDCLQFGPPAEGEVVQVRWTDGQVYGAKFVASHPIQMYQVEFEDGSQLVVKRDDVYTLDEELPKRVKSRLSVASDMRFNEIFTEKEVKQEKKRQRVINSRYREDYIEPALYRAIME
Summary of the method: (§1)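 AlphaLISA using antibody to H3K4 (KDM5B) or H3K9 (KDM4A) methylation to detect demethylation of enzyme-specific histone peptides. Both enzymes are recombinant catalytic domains from E. coli, tested at the same enzyme concentration.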

[5] = target: T1, Lysine-specific demethylase 5A; assay: Irreversible inhibition of KDM5A ARID/PhD1 domain deletion mutant (1 to 739 residues) (unknown origin) using 1000 uM alpha-KG by succinate-glo demethylase assay
Summary of the method: (§2)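 KDM5A(1−739)ΔAP (0.8 μM) preincubated 20 min with 2-fold serial dilutions of compound. Reaction started with αKG (10, 100 or 1000 μM) and H3(1−24)K4me3 (60 μM), 10 μM (NH4)2Fe(SO4)2, 100 μM ascorbate, 50 mM HEPES pH 8.0, 5% DMSO. Run 10 min at ambient temperature, n = 3; succinate read by Succinate-Glo luminescence.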

Homo sapiens [6] = organism: Homo sapiens; assay: Selectivity ratio of IC50 for recombinant KDM4A (1 to 350 residues) (unknown origin) to IC50 for recombinant KDM5B ARID/PhD1 domain deletion (1 to 755 residues) (unknown origin); summary of the method: as §1
[7] = target: T1, Lysine-specific demethylase 5A; assay: Irreversible inhibition of KDM5A ARID/PhD1 domain deletion mutant (1 to 739 residues) (unknown origin) using alpha-KG measured immediately by succinate-glo demethylase assay
Summary of the method: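 Compound and KDM5A(1−739)ΔAP either without preincubation or preincubated 20 min before αKG addition; activity read by Succinate-Glo.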

[8] = target: T1, Lysine-specific demethylase 5A; assay: Binding affinity to KDM5A ARID/PhD1 domain deletion mutant (1 to 588 residues) (unknown origin) assessed as covalent modification of enzyme at 0.5 mM after 30 mins by ESI-tandem-MS analysis
[9] = target: T1, Lysine-specific demethylase 5A; assay: Irreversible inhibition of KDM5A ARID/PhD1 domain deletion mutant (1 to 739 residues) (unknown origin) at 100 uM using alpha-KG measured after 4 times of buffer exchange by succinate-glo demethylase assay
Summary of the method: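 Enzyme–inhibitor complex preformed ([E] = 5 μM, initial [I] = 100 μM), then four buffer exchanges before Succinate-Glo activity measurement.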

[10] = target: T1, Lysine-specific demethylase 5A; assay: Irreversible inhibition of KDM5A ARID/PhD1 domain deletion mutant (1 to 739 residues) (unknown origin) using 100 uM alpha-KG by succinate-glo demethylase assay; summary of the method: as §2
[11] = target: T1, Lysine-specific demethylase 5A; assay: Irreversible inhibition of KDM5A ARID/PhD1 domain deletion mutant (1 to 739 residues) (unknown origin) using 10 uM alpha-KG by succinate-glo demethylase assay; summary of the method: as §2
[12] = target: T1, Lysine-specific demethylase 5A; assay: Irreversible inhibition of KDM5A ARID/PhD1 domain deletion mutant (1 to 739 residues) (unknown origin) using alpha-KG by succinate-glo demethylase assay; summary of the method: as §2
[13] = Effective permeability of the compound at pH 7.4 by PAMPA; type: ADME; conditions: for Papp: read-out: Peff
Summary of the method: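 PAMPA with a lipid/dodecane artificial membrane and pH 7.4 buffer in donor and acceptor wells. Compounds diluted from 10 mM DMSO stock to 0.05 mM final, 0.5% DMSO. Donor stirred during a 30 min permeation at room temperature. Donor and acceptor concentrations read by UV. Permeability given in 10−6 cm s−1: >100 high, 10–100 moderate, <10 low.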

BT-474 = assay: Growth inhibition of human BT474 cells at 0.11 to 3.5 uM measured every 4 hrs for 300 hrs by IncuCyte live cell imaging method; type: functional, cell-based
Summary of the method: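 BT474 cells grown with compound; percent confluence tracked by IncuCyte live-cell imaging every 4 h over 300 h.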

Homo sapiens [14] = organism: Homo sapiens; assay: Selectivity ratio of IC50 for KDM4A (1 to 350 residues) (unknown origin) to IC50 for KDM5A ARID/PhD1 domain deletion mutant (1 to 739 residues) (unknown origin)
Homo sapiens [15] = organism: Homo sapiens; assay: Selectivity ratio of IC50 for KDM5A ARID/PhD1 domain deletion mutant (1 to 739 residues) (unknown origin) to IC50 for KDM6A (880 to 1401 residues) (unknown origin)
[16] = target: T1, Lysine-specific demethylase 5A; assay: Inhibition of KDM5A ARID/PhD1 domain deletion mutant (1 to 739 residues) (unknown origin) using H3 ( 1 to 24 residues) K4me3 as substrate preincubated for 15 min followed by substrate addition measured after 15 mins by FDH-coupled demethylase assay
[17] = target: T2, Lysine-specific demethylase 4A; assay: Inhibition of KDM4A (1 to 350 residues) (unknown origin) using H3 ( 1 to 15 residues) K9me3 as substrate preincubated for 15 min followed by substrate addition measured after 15 mins by FDH-coupled demethylase assay
[18] = target: Lysine-specific demethylase 6A (Homo sapiens, UniProt O15550); assay: Inhibition of KDM6A (880 to 1401 residues) (unknown origin) using H3 ( 21 to 44 residues) K27me3 as substrate preincubated for 15 min followed by substrate addition measured after 15 mins by FDH-coupled demethylase assay
Chain of Lysine-specific demethylase 6A (O15550 whole entry, the tested form may be a part): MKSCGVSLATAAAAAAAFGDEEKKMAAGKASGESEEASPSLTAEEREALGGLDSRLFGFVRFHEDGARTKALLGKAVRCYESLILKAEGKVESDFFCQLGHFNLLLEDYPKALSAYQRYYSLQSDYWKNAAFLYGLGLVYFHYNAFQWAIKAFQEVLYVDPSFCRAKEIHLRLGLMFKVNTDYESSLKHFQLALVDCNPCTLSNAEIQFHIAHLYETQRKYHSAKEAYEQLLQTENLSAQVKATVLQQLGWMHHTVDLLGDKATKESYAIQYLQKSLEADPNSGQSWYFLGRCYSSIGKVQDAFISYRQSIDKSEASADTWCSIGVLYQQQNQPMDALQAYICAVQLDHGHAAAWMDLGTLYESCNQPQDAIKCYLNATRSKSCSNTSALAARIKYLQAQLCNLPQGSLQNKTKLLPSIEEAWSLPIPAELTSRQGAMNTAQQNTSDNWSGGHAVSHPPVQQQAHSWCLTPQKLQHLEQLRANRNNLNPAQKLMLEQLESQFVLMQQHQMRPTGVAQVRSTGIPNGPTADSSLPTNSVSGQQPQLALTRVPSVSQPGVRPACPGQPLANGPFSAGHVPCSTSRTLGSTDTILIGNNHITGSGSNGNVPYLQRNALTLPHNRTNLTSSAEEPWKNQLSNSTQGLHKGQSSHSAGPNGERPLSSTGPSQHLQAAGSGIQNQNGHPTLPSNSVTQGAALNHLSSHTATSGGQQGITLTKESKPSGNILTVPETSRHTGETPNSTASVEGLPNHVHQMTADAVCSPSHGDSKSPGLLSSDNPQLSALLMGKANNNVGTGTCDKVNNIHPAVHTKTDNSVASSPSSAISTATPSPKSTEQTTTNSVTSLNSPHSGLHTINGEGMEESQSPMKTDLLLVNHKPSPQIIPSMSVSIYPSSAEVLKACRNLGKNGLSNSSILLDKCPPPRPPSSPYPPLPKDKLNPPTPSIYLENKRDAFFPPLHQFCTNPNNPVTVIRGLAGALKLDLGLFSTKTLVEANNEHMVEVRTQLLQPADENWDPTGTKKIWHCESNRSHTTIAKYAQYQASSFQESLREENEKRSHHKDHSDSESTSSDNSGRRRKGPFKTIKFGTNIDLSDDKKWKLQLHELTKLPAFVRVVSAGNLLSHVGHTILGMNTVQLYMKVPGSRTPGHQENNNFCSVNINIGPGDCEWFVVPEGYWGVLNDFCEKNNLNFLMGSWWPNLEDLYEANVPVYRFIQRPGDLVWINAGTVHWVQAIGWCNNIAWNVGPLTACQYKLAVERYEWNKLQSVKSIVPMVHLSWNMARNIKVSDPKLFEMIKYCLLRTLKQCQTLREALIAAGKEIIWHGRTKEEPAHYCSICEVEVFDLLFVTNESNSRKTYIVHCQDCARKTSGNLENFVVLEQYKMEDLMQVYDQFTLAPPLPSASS

[19] = target: T1, Lysine-specific demethylase 5A; assay: Inhibition of KDM5A in human MCF7 cells assessed as effect on H3K27me3 methylation levels at 1 to 10 uM after 30 hrs by Western blot analysis; type: cell-based
Summary of the method: (§3)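 MCF7 breast cancer cells were exposed to compound, with a 0.1% DMSO control, for 30 or 48 h. Total cell lysates were then probed by Western blot with antibodies to histone methylation marks.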

[20] = target: T1, Lysine-specific demethylase 5A; assay: Inhibition of KDM5A in human MCF7 cells assessed as effect on H3K4me3 methylation levels at 1 to 10 uM after 30 hrs by Western blot analysis; type: cell-based; summary of the method: as §3
[21] = target: T1, Lysine-specific demethylase 5A; assay: Irreversible inhibition of KDM5A ARID/PhD1 domain deletion mutant (1 to 739 residues) (unknown origin)
Summary of the method: (§4)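 KDM5A (0.8 μM) preincubated with five inhibitor concentrations (0.01–5 μM). At each time point, mixture added to H3 peptide (60 μM) and αKG (100 μM) and stopped after 7 min. Log % remaining activity plotted against preincubation time; negative slopes fitted by nonlinear regression against [I] to give kinact and KI.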

[22] = target: T1, Lysine-specific demethylase 5A; assay: Irreversible inhibition of KDM5A ARID/PhD1 domain deletion mutant (1 to 739 residues) (unknown origin) using alpha-KG as substrate by succinate-glo demethylase assay; conditions: TDE = time-dependent effect; summary of the method: as §2
[23] = target: T1, Lysine-specific demethylase 5A; assay: Irreversible inhibition of 1.6 uM KDM5A ARID/PhD1 domain deletion mutant (1 to 739 residues) (unknown origin) using 100 uM alpha-KG by succinate-glo demethylase assay
Summary of the method: (§5)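 Succinate-Glo run with KDM5A(1−739)ΔAP at varied enzyme concentration and 100 μM αKG. H3(1−24)K4me3 60 μM, Fe(II) 10 μM, ascorbate 100 μM, HEPES pH 8.0, 5% DMSO.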

[24] = target: T1, Lysine-specific demethylase 5A; assay: Irreversible inhibition of KDM5A ARID/PhD1 domain deletion mutant (1 to 739 residues) (unknown origin) assessed as Kinact to Ki ratio; summary of the method: as §4
[25] = target: T1, Lysine-specific demethylase 5A; assay: Irreversible inhibition of 0.8 uM KDM5A ARID/PhD1 domain deletion mutant (1 to 739 residues) (unknown origin) using 100 uM alpha-KG by succinate-glo demethylase assay; summary of the method: as §5
[26] = target: T1, Lysine-specific demethylase 5A; assay: Irreversible inhibition of 0.4 uM KDM5A ARID/PhD1 domain deletion mutant (1 to 739 residues) (unknown origin) using 100 uM alpha-KG by succinate-glo demethylase assay; summary of the method: as §5

T1 sequence (P29375 whole entry, the tested form may be a part): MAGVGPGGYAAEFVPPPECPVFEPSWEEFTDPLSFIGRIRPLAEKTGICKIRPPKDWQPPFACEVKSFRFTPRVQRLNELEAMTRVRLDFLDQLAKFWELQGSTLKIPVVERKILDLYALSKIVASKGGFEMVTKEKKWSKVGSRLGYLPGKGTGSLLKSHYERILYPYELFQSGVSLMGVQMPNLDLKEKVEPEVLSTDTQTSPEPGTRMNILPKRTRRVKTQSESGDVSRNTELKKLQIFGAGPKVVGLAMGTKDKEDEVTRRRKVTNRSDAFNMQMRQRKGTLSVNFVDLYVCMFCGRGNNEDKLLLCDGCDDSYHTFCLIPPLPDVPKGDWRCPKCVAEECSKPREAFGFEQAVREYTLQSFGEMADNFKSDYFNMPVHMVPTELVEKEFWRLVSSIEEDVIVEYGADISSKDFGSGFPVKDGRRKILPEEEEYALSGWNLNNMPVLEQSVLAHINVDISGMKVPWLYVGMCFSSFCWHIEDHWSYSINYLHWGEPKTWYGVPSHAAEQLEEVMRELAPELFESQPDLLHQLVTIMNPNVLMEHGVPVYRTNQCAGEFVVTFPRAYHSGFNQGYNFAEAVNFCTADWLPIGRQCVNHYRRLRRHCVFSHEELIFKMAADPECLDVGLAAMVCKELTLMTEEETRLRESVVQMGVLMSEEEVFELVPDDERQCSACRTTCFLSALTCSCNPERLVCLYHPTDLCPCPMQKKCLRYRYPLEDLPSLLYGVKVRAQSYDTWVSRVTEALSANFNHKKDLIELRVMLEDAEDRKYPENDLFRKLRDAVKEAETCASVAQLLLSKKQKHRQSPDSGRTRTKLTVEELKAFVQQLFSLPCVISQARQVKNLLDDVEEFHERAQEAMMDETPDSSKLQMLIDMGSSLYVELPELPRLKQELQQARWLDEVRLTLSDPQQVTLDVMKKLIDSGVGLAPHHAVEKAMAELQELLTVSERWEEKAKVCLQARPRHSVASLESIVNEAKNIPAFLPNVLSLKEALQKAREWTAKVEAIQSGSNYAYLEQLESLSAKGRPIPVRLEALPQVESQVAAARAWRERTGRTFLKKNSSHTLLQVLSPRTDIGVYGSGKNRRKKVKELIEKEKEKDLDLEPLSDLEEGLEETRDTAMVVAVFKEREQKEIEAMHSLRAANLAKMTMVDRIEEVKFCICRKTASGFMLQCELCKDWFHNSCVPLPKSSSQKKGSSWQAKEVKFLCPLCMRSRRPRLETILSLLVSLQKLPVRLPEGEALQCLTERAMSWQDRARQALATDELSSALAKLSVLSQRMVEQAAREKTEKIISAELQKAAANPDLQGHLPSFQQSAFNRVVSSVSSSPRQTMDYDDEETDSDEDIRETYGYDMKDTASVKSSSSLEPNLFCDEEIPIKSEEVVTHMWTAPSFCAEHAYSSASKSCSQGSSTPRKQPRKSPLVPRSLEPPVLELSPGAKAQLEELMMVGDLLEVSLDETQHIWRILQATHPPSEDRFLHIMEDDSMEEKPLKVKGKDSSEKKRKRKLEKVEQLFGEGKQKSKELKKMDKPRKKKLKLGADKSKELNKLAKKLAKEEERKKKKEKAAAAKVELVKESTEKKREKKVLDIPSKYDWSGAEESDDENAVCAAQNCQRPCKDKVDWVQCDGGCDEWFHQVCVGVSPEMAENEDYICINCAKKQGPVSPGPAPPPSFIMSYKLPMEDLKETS

Kd [1] [µM] | Ratio IC50 (Homo sapiens [14]) | Ratio IC50 (Homo sapiens [15]) | IC50 [16] [µM] | IC50 [17] [µM] | IC50 [18] [µM] | Structure (SMILES) | remaining at 24 h, 10 µM [2] [%] | IC50 [4] [µM] | Ratio IC50 (Homo sapiens [6]) | further results
– | – | – | – | – | – | Nc1cccc(C(OCCN2CCCCC2)c2cc3nccc(C(=O)O)c3s2)c1 (configuration not stated) | 93 | 4.2 | 8.6 | Drug metabolism [3]: Metabolite_Detected; IC50 [5]: > 100000 nM; IC50 [7]: 5500 nM; Activity [8]: inactive; inhibition [9]: inactive; IC50 [10]: 5400 nM; IC50 [11]: 700 nM; IC50 [12]: 4.9 µM; Papp [13]: 52.7 ×10⁻⁶ cm/s
– | – | – | – | – | – | CC(C)OC(=O)c1ccnc2cc(C(OCCN3CCCCC3)c3cccc(N)c3)sc12 (configuration not stated) | 75 | – | – | Peff [13]: 1018 ×10⁻⁶ cm/s; growth inhibition (GI) (BT-474): Active
6 | 3.2 to 3.6 | 1.5 to 1.8 | 71 | 230 | 39 | C=CC(=O)N1CCCN(c2cc(NCCC(=O)O)nc(-c3ccccn3)n2)CC1 | – | – | – | –
– | – | – | – | – | – | CCOC(=O)CCNc1cc(N2CCc3ccccc3CC2)nc(-c2ccccn2)n1 | – | – | – | inhibition [19]: Active; inhibition [20]: Active
12 | 3.2 to 3.6 | 1.5 to 1.8 | 110 | 400 | 69 | O=C(O)CCNc1cc(N2CCc3ccccc3CC2)nc(-c2ccccn2)n1 | – | – | – | –
– | – | – | – | – | – | CN(C)C/C=C/C(=O)Nc1cccc(C(OCCN2CCCCC2)c2cc3nccc(C(=O)O)c3s2)c1 (configuration not stated) | 60 | 5.3 | 24 | IC50 [5]: 180 nM; IC50 [7]: 110 nM; Ki [21]: 410 nM; Kinact [21]: 0.198 min⁻¹; inhibition [22]: Tde; IC50 [23]: 360 nM; Ratio [24]: 8 ×10³ /M/s; IC50 [25]: 180 nM; Activity [8]: Active; inhibition [9]: Active; IC50 [10]: 110 nM; IC50 [11]: 100 nM; IC50 [12]: 1.24 µM; Papp [13]: < 1 ×10⁻⁶ cm/s; IC50 [26]: 60 nM
9 | 3.2 to 3.6 | 1.5 to 1.8 | 83 | 290 | 55 | C=CS(=O)(=O)N1CCCN(c2cc(NCCC(=O)O)nc(-c3ccccn3)n2)CC1 | – | – | – | –

Structure (SMILES) | Kd [1] [µM] | Ratio IC50 (Homo sapiens [14]) | Ratio IC50 (Homo sapiens [15]) | IC50 [16] [µM] | IC50 [17] [µM] | IC50 [18] [µM] | remaining at 24 h, 10 µM [2] [%] | IC50 [4] [µM] | Ratio IC50 (Homo sapiens [6]) | further results
CN1CCCC1CCOC(c1cc2nccc(C(=O)O)c2[nH]1)c1ccccc1Cl (configuration not stated) | 0.15 | – | – | – | – | – | – | – | – | –
CN1CCCC1CCOC(c1cc2nccc(C(=O)O)c2s1)c1ccccc1Cl (configuration not stated) | 0.26 | – | – | – | – | – | – | 2.2 | 7 | –
